# How the values were obtained:
# [1] = system: Candida albicans; assay: Antifungal activity against fluconazole resistant Candida albicans 167-2 by CLSI protocol based broth microdilution method; assay type: functional
# How it was run: (§1)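 Broth microdilution per CLSI M27-A3 against clinical C. albicans isolates. Strains sub-cultured at least twice on Tryptone Soya Agar, 37 °C, 48 h. Compounds dissolved in DMSO at 2000 μg mL–1 stock. Fluconazole positive control, plus culture, media and vehicle controls. Run in duplicate; MIC in μg mL–1.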
# [2] = system: Candida albicans; assay: Antifungal activity against fluconazole resistant Candida albicans A171 by CLSI protocol based broth microdilution method; assay type: functional; how it was run: as §1
# [3] = system: Candida albicans; assay: Antifungal activity against fluconazole resistant Candida albicans 167-1 by CLSI protocol based broth microdilution method; assay type: functional; how it was run: as §1
# [4] = system: Candida albicans; assay: Antifungal activity against fluconazole susceptible Candida albicans 002B1 by CLSI protocol based broth microdilution method; assay type: functional
# How it was run: (§2)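 Clinical isolates and control strain subcultured at least twice on TSA, 37 °C, 48 h. MICs by CLSI M27-A3 broth microdilution; compounds dissolved in DMSO to 2000 μg mL–1 stock. Fluconazole positive control, culture, media and DMSO vehicle controls in each run. Duplicate experiments; MIC in μg mL–1.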
# [5] = system: Candida albicans; assay: Antifungal activity against fluconazole susceptible Candida albicans 003gr by CLSI protocol based broth microdilution method; assay type: functional; how it was run: as §2
# [6] = system: Candida albicans; assay: Antifungal activity against fluconazole susceptible Candida albicans 004gr by CLSI protocol based broth microdilution method; assay type: functional; how it was run: as §2
# [7] = system: Candida albicans; assay: Antifungal activity against fluconazole susceptible Candida albicans 004B1 by CLSI protocol based broth microdilution method; assay type: functional; how it was run: as §2
# [8] = system: Candida albicans; assay: Antifungal activity against fluconazole susceptible Candida albicans 0079gr by CLSI protocol based broth microdilution method; assay type: functional; how it was run: as §2
# [9] = system: Candida albicans; assay: Antifungal activity against fluconazole susceptible Candida albicans 0072gr by CLSI protocol based broth microdilution method; assay type: functional; how it was run: as §2
# [10] = system: Candida albicans; assay: Antifungal activity against Candida albicans ATCC 90028 by CLSI protocol based broth microdilution method; assay type: functional; how it was run: as §2
# [11] = system: Candida albicans; assay: Antifungal activity against fluconazole resistant Candida albicans A171 in presence of fluconazole by CLSI protocol based broth microdilution method; assay type: functional
# How it was run: (§3)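 Checkerboard-style combination with fluconazole at a 1 : 1 ratio, over concentrations 2–4 fold below each agent's MIC alone, by CLSI broth microdilution. Fractional inhibitory concentration index calculated and interpreted as synergy (<0.5), additive (0.5–1), indifferent or antagonistic.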
# [12] = system: Candida albicans; assay: Antifungal activity against fluconazole resistant Candida albicans 167-1 in presence of fluconazole by CLSI protocol based broth microdilution method; assay type: functional; how it was run: as §3
# [13] = system: Candida albicans; assay: Antifungal activity against fluconazole resistant Candida albicans 167-2 in presence of fluconazole by CLSI protocol based broth microdilution method; assay type: functional; how it was run: as §3
# [14] = system: Candida albicans; assay: Antifungal activity against fluconazole susceptible Candida albicans 002B1 in presence of fluconazole by CLSI protocol based broth microdilution method; assay type: functional
# [15] = system: Candida albicans; assay: Antifungal activity against fluconazole susceptible Candida albicans 003gr in presence of fluconazole by CLSI protocol based broth microdilution method; assay type: functional
# [16] = system: Candida albicans; assay: Antifungal activity against fluconazole susceptible Candida albicans 004gr in presence of fluconazole by CLSI protocol based broth microdilution method; assay type: functional
# [17] = system: Candida albicans; assay: Antifungal activity against fluconazole susceptible Candida albicans 004B1 in presence of fluconazole by CLSI protocol based broth microdilution method; assay type: functional
# [18] = system: Candida albicans; assay: Antifungal activity against fluconazole susceptible Candida albicans 0079gr in presence of fluconazole by CLSI protocol based broth microdilution method; assay type: functional
# [19] = system: Candida albicans; assay: Antifungal activity against fluconazole susceptible Candida albicans 0072gr in presence of fluconazole by CLSI protocol based broth microdilution method; assay type: functional
# [20] = system: Candida albicans; assay: Antifungal activity against Candida albicans ATCC 90028 in presence of fluconazole by CLSI protocol based broth microdilution method; assay type: functional
# [21] = system: Candida albicans; assay: Inhibition of ABC efflux pumps in fluconazole resistant Candida albicans A171 assessed as reduction in energy-dependent rhodamine 6G efflux in presence of 0.1 M glucose after 25 mins by fluorescence assay relative to control
# How it was run: (§4)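 Cells grown in TSB at 37 °C for 8 h, washed, resuspended in glucose-free PBS at 1 × 10^8 cells. De-energized 45 min with 5 mM deoxyglucose plus 5 mM dinitrophenol. […] Washed, sampled 5–25 min, then 0.1 M glucose added. Absorbance 527 nm, R6G from standard curve.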
# [22] = system: Candida albicans; assay: Inhibition of ABC efflux pumps in fluconazole resistant Candida albicans 167-1 assessed as reduction in energy-dependent rhodamine 6G efflux in presence of 0.1 M glucose after 25 mins […] relative to control
# [23] = system: Candida albicans; assay: Inhibition of ABC efflux pumps in fluconazole resistant Candida albicans 167-2 assessed as reduction in energy-dependent rhodamine 6G efflux in presence of 0.1 M glucose after 25 mins […] relative to control
# [24] = system: Candida albicans; assay: Inhibition of ABC efflux pumps in fluconazole susceptible Candida albicans 002B1 assessed as reduction in energy-dependent rhodamine 6G efflux in presence of 0.1 M glucose after 25 mins […] relative to control
# [25] = system: Candida albicans; assay: Inhibition of ABC efflux pumps in fluconazole susceptible Candida albicans 003gr assessed as reduction in energy-dependent rhodamine 6G efflux in presence of 0.1 M glucose after 25 mins […] relative to control
# [26] = system: Candida albicans; assay: Inhibition of ABC efflux pumps in fluconazole susceptible Candida albicans 004gr assessed as reduction in energy-dependent rhodamine 6G efflux in presence of 0.1 M glucose after 25 mins by fluorescence assay relative to control; how it was run: as §4
# [27] = system: Candida albicans; assay: Inhibition of ABC efflux pumps in fluconazole susceptible Candida albicans 004B1 assessed as reduction in energy-dependent rhodamine 6G efflux in presence of 0.1 M glucose after 25 mins by fluorescence assay relative to control; how it was run: as §4
# [28] = system: Candida albicans; assay: Inhibition of ABC efflux pumps in fluconazole susceptible Candida albicans 0079gr assessed as reduction in energy-dependent rhodamine 6G efflux in presence of 0.1 M glucose after 25 mins by fluorescence assay relative to control; how it was run: as §4
# [29] = system: Candida albicans; assay: Inhibition of ABC efflux pumps in fluconazole susceptible Candida albicans 0072gr assessed as reduction in energy-dependent rhodamine 6G efflux in presence of 0.1 M glucose after 25 mins […] relative to control
# [30] = system: Candida albicans; assay: Inhibition of ergosterol biosynthesis in fluconazole resistant Candida albicans A171 at 0.5 to 1 times MIC relative to control; assay type: functional
# How it was run: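 Total sterols quantified by alcoholic KOH extraction in cells grown in 50 ml TSB with compounds at MIC and ½ MIC; untreated and 8 μg mL–1 fluconazole controls. Spectral scan; ergosterol content from A281.5 and A230 absorbances, dilution factor and pellet weight, correcting for 24(28) DHE.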
# [31] = system: Candida albicans; assay: Inhibition of ergosterol biosynthesis in fluconazole susceptible Candida albicans ATCC 90028 at 0.5 to 1 times MIC relative to control; assay type: functional
# How it was run: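 ATCC90028 grown in 50 ml TSB with MIC and ½ MIC of compound; untreated and 8 μg mL–1 fluconazole controls. Sterols extracted by alcoholic KOH method and spectrophotometrically scanned; ergosterol % calculated from A281.5 and A230 (E values 290 and 518) with dilution factor, per pellet weight.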
# [32] = system: Candida albicans; assay: Down regulation of ERG11 gene expression in fluconazole resistant Candida albicans A171 at MIC after 2 hrs by qRT PCR analysis relative to control; assay type: functional
# How it was run: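 Cells exposed 2 h to test agents at MIC. Total RNA isolated, cDNA synthesized, qPCR for ERG11 with ACT1 as endogenous control. Triplicate independent experiments, reported as mean ± standard deviation.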
# [33] = system: Candida albicans; assay: Down regulation of ERG11 gene expression in fluconazole susceptible Candida albicans ATCC 90028 at MIC after 2 hrs by qRT PCR analysis relative to control; assay type: functional
# How it was run: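 Cells exposed to compound at MIC for 2 h; total RNA isolated, cDNA synthesised, ERG11 measured by real-time qPCR with ACT1 as endogenous control. Triplicate independent experiments; mean ± standard deviation.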
SMILES,MIC [1] [µg/mL],MIC [2] [µg/mL],MIC [3] [µg/mL],MIC [4] [µg/mL],MIC [5] [µg/mL],MIC [6] [µg/mL],MIC [7] [µg/mL],MIC [8] [µg/mL],MIC [9] [µg/mL],MIC [10] [µg/mL],fractional inhibitory concentration index (FICI) [11],fractional inhibitory concentration index (FICI) [12],fractional inhibitory concentration index (FICI) [13],fractional inhibitory concentration index (FICI) [14],fractional inhibitory concentration index (FICI) [15],fractional inhibitory concentration index (FICI) [16],fractional inhibitory concentration index (FICI) [17],fractional inhibitory concentration index (FICI) [18],fractional inhibitory concentration index (FICI) [19],fractional inhibitory concentration index (FICI) [20],further results
c1ccc(C2=NOC(c3ccc(C4CC(c5ccccc5)=NO4)cc3)C2)cc1 (stereo unspecified),8 to 16,8 to 16,8 to 16,2 to 8,2 to 8,2 to 8,2 to 8,2 to 8,2 to 8,2 to 8,0.532 - 1.02,0.532 - 1.02,0.532 - 1.02,0.37 - 0.75,0.37 - 0.75,0.37 - 0.75,0.37 - 0.75,0.37 - 0.75,0.37 - 0.75,0.37 - 0.75,inhibition [21]: < 20%; inhibition [22]: < 20%; inhibition [23]: < 20%; inhibition [24]: < 20%; inhibition [25]: < 20%; inhibition [26]: < 20%; inhibition [27]: < 20%; inhibition [28]: < 20%; inhibition [29]: < 20%; inhibition (INH) [30]: 49 - 94%; inhibition (INH) [31]: 66 - 99%; fold change (FC) [32]: 1.25 - 10; fold change (FC) [33]: 1.5 - 13
NC(=S)N1N=C(c2ccccc2)CC1c1ccc(C2CC(c3ccccc3)=NN2C(N)=S)cc1 (stereo unspecified),125 to 500,125 to 500,125 to 500,8 to 125,8 to 125,8 to 125,8 to 125,8 to 125,8 to 125,8 to 125,0.372 - 1.5,0.372 - 1.5,0.372 - 1.5,0.53 - 2.19,0.53 - 2.19,0.53 - 2.19,0.53 - 2.19,0.53 - 2.19,0.53 - 2.19,0.53 - 2.19,inhibition [21]: < 20%; inhibition [22]: < 20%; inhibition [23]: < 20%; inhibition [24]: < 20%; inhibition [25]: < 20%; inhibition [26]: < 20%; inhibition [27]: < 20%; inhibition [28]: < 20%; inhibition [29]: < 20%; inhibition (INH) [30]: 49 - 94%; inhibition (INH) [31]: 66 - 99%; fold change (FC) [32]: 1.25 - 10; fold change (FC) [33]: 1.5 - 13
